According to ChEMBL document CHEMBL2311435, “Development of 18F-labeled picolinamide probes for PET imaging of malignant melanoma” (J Med Chem, 2013):

Columns and labels:
Pancreas [1] = test: Biodistribution in pancreas of C57BL/6 mouse xenografted with mouse B16F10 cells at 3.7 MBq, iv after 1 hr by gamma-scintillation counting analysis; format: ADME, organism-based, B16-F10; conditions: in vivo
Summary of the method: (§1)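 1.0 × 10^6 B16F10 cells in PBS injected subcutaneously into the right shoulder of C57BL/6 mice, grown to 0.5 cm (~10 day). Tail-vein injection of about 3.7 MBq (100 μCi) 18F probe in PBS (0.1 M, pH 7.4). Killed at 1.0 or 2.0 h p.i. (n = 4 per group). Tissues excised, weighed and gamma-counted; uptake expressed as %ID/g, mean ± SD.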

Bone [2] = test: Biodistribution in bone of C57BL/6 mouse xenografted with mouse B16F10 cells at 3.7 MBq, iv after 2 hrs by gamma-scintillation counting analysis; format: ADME, organism-based, Bone element, B16-F10; conditions: in vivo; summary of the method: as §1
Nucleic Acid [3] = test: Ratio of drug uptake in tumor to lungs of C57BL/6 mouse xenografted with mouse B16F10 cells at 3.7 MBq, iv after 2 hrs by gamma-scintillation counting analysis; format: ADME, organism-based, B16-F10; conditions: in vivo
Summary of the method: (§2)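 Same subcutaneous B16F10 model and tail-vein dose of about 3.7 MBq (100 μCi), n = 4 per group. Dissection at 1 or 2 h p.i. Gamma-counter %ID/g of tumor divided by that of blood, lung, liver or muscle, given as mean ± SD.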

Kidney [4] = test: Biodistribution in kidney of C57BL/6 mouse xenografted with mouse B16F10 cells at 3.7 MBq, iv after 2 hrs by gamma-scintillation counting analysis; format: ADME, organism-based, B16-F10; conditions: in vivo; summary of the method: as §1
[5] = Drug uptake in tumor of C57BL/6 mouse xenografted with mouse B16F10 cells at 3.7 MBq, iv after 0.5 hrs by PET imaging analysis; format: ADME, organism-based, Neoplasm, B16-F10; conditions: in vivo
Summary of the method: (§3)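 Static small-animal PET at 0.5, 1 and 2 h after tail-vein injection of ~3.7 MBq (100 μCi) into B16F10-bearing C57BL/6 mice (n = 4 per probe). Isoflurane anesthesia, 5% induction and 2% maintenance in O2. Decay-corrected images. ROI-derived %ID/g assumes 1 g/ml density, without attenuation correction. Mean ± SD.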

Zone of skin = test: Biodistribution in skin of C57BL/6 mouse xenografted with mouse B16F10 cells at 3.7 MBq, iv after 2 hrs by gamma-scintillation counting analysis; format: ADME, organism-based, B16-F10; conditions: in vivo; summary of the method: as §1
Brain = test: Biodistribution in brain of C57BL/6 mouse xenografted with mouse B16F10 cells at 3.7 MBq, iv after 1 hr by gamma-scintillation counting analysis; format: ADME, organism-based, B16-F10; conditions: in vivo; summary of the method: as §1
Muscle tissue [6] = test: Biodistribution in muscle of C57BL/6 mouse xenografted with mouse B16F10 cells at 3.7 MBq, iv after 1 hr by gamma-scintillation counting analysis; format: ADME, organism-based, B16-F10; conditions: in vivo; summary of the method: as §1
Nucleic Acid [7] = test: Ratio of drug uptake in tumor to blood of C57BL/6 mouse xenografted with mouse B16F10 cells at 3.7 MBq, iv after 2 hrs by gamma-scintillation counting analysis; format: ADME, organism-based, B16-F10; conditions: tumour; summary of the method: as §2
[8] = Drug uptake in tumor of C57BL/6 mouse xenografted with mouse B16F10 cells at 3.7 MBq, iv after 1 hr by PET imaging analysis; format: ADME, organism-based, Neoplasm, B16-F10; conditions: in vivo; summary of the method: as §3
Nucleic Acid [9] = test: Ratio of drug uptake in tumor to lungs of C57BL/6 mouse xenografted with mouse B16F10 cells at 3.7 MBq, iv after 1 hr by gamma-scintillation counting analysis; format: ADME, organism-based, B16-F10; conditions: in vivo; summary of the method: as §2
Muscle tissue [10] = test: Biodistribution in muscle of C57BL/6 mouse xenografted with mouse B16F10 cells at 3.7 MBq, iv after 2 hrs by gamma-scintillation counting analysis; format: ADME, organism-based, B16-F10; conditions: in vivo; summary of the method: as §1
[11] = Drug uptake in tumor of C57BL/6 mouse xenografted with mouse B16F10 cells at 3.7 MBq, iv after 5 mins by PET imaging analysis; format: ADME, organism-based, Neoplasm, B16-F10; conditions: in vivo
Summary of the method: (§4)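 Dynamic small-animal PET in B16F10 tumor-bearing mice (n = 4) after tail-vein injection of ~3.7 MBq (100 μCi). Scanning began ~2.0 min post-injection and ran 35 min (6×20 s, 8×60 s, 10×150 s; 24 frames). ROI counts converted to %ID/g assuming 1 g/ml tissue density. No attenuation correction.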

[12] = Drug uptake in tumor of C57BL/6 mouse xenografted with mouse B16F10 cells at 3.7 MBq, iv after 35 mins by PET imaging analysis; format: ADME, organism-based, Neoplasm, B16-F10; conditions: in vivo; summary of the method: as §4
Heart = test: Biodistribution in heart of C57BL/6 mouse xenografted with mouse B16F10 cells at 3.7 MBq, iv after 2 hrs by gamma-scintillation counting analysis; format: ADME, organism-based, B16-F10; conditions: in vivo; summary of the method: as §1
Spleen = test: Biodistribution in spleen of C57BL/6 mouse xenografted with mouse B16F10 cells at 3.7 MBq, iv after 1 hr by gamma-scintillation counting analysis; format: ADME, organism-based, B16-F10; conditions: in vivo; summary of the method: as §1
Stomach [13] = test: Biodistribution in stomach of C57BL/6 mouse xenografted with mouse B16F10 cells at 3.7 MBq, iv after 1 hr by gamma-scintillation counting analysis; format: ADME, organism-based, B16-F10; conditions: in vivo; summary of the method: as §1
Mus musculus [14] = test: Biodistribution in lungs of C57BL/6 mouse xenografted with mouse B16F10 cells at 3.7 MBq, iv after 1 hr by gamma-scintillation counting analysis; format: ADME, organism-based, Lung, B16-F10; conditions: in vivo; summary of the method: as §1
Nucleic Acid [15] = test: Ratio of drug uptake in tumor to muscle of C57BL/6 mouse xenografted with mouse B16F10 cells at 3.7 MBq, iv after 1 hr by gamma-scintillation counting analysis; format: ADME, organism-based, B16-F10; conditions: in vivo; summary of the method: as §2
Stomach [16] = test: Biodistribution in stomach of C57BL/6 mouse xenografted with mouse B16F10 cells at 3.7 MBq, iv after 2 hrs by gamma-scintillation counting analysis; format: ADME, organism-based, B16-F10; conditions: in vivo; summary of the method: as §1
Mus musculus [17] = test: Biodistribution in eye of C57BL/6 mouse xenografted with mouse B16F10 cells at 3.7 MBq, iv after 1 hr by gamma-scintillation counting analysis; format: ADME, organism-based, B16-F10; conditions: in vivo; summary of the method: as §1
[18] = Drug uptake in tumor of C57BL/6 mouse xenografted with mouse B16F10 cells at 3.7 MBq, iv after 2 hrs by PET imaging analysis; format: ADME, organism-based, Neoplasm, B16-F10; conditions: in vivo; summary of the method: as §3
Intestine = test: Biodistribution in intestine of C57BL/6 mouse xenografted with mouse B16F10 cells at 3.7 MBq, iv after 1 hr by gamma-scintillation counting analysis; format: ADME, organism-based, B16-F10; conditions: in vivo; summary of the method: as §1
Pancreas [19] = test: Biodistribution in pancreas of C57BL/6 mouse xenografted with mouse B16F10 cells at 3.7 MBq, iv after 2 hrs by gamma-scintillation counting analysis; format: ADME, organism-based, B16-F10; conditions: in vivo; summary of the method: as §1
Nucleic Acid [20] = test: Ratio of drug uptake in tumor to liver of C57BL/6 mouse xenografted with mouse B16F10 cells at 3.7 MBq, iv after 2 hrs by gamma-scintillation counting analysis; format: ADME, organism-based, B16-F10; conditions: in vivo; summary of the method: as §2
Mus musculus [21] = test: Biodistribution in tumor of C57BL/6 mouse xenografted with mouse B16F10 cells at 3.7 MBq, iv after 1 hr by gamma-scintillation counting analysis; format: ADME, organism-based, Neoplasm, B16-F10; conditions: in vivo; summary of the method: as §1
Bone [22] = test: Biodistribution in bone of C57BL/6 mouse xenografted with mouse B16F10 cells at 3.7 MBq, iv after 1 hr by gamma-scintillation counting analysis; format: ADME, organism-based, Bone element, B16-F10; conditions: in vivo; summary of the method: as §1
Kidney [23] = test: Biodistribution in kidney of C57BL/6 mouse xenografted with mouse B16F10 cells at 3.7 MBq, iv after 1 hr by gamma-scintillation counting analysis; format: ADME, organism-based, B16-F10; conditions: in vivo; summary of the method: as §1
Kidney [24] = test: Drug uptake in kidney of C57BL/6 mouse xenografted with mouse B16F10 cells at 3.7 MBq, iv after 5 mins by PET imaging analysis; format: ADME, organism-based, B16-F10; conditions: in vivo; summary of the method: as §4
Mus musculus [25] = test: Biodistribution in eye of C57BL/6 mouse xenografted with mouse B16F10 cells at 3.7 MBq, iv after 2 hrs by gamma-scintillation counting analysis; format: ADME, organism-based, B16-F10; conditions: in vivo; summary of the method: as §1
Liver = test: Biodistribution in liver of C57BL/6 mouse xenografted with mouse B16F10 cells at 3.7 MBq, iv after 2 hrs by gamma-scintillation counting analysis; format: ADME, organism-based, B16-F10; conditions: in vivo; summary of the method: as §1

Q: What does the source list for CCN(CC)CCNC(=O)c1ccc([18F])cn1?
A: Drug uptake (Pancreas [1]): 1.61 % ID/g; Drug uptake (Bone [2]): 1.72 % ID/g; Ratio (Nucleic Acid [3]): 24.92; Drug uptake (Kidney [4]): 1.03 % ID/g; Drug uptake [5]: 12.74 % ID/g; Drug uptake (Zone of skin): 0.68 % ID/g; Drug uptake (Brain): 1.28 % ID/g; Drug uptake (Muscle tissue [6]): 1.16 % ID/g; Ratio (Nucleic Acid [7]): 88.25; Drug uptake [8]: 16.61 % ID/g; Ratio (Nucleic Acid [9]): 9.94; Drug uptake (Muscle tissue [10]): 0.41 % ID/g; Drug uptake [11]: 5.28 % ID/g; Drug uptake [12]: 10.52 % ID/g; Drug uptake (Heart): 0.59 % ID/g; Drug uptake (Spleen): 1.78 % ID/g; Drug uptake (Stomach [13]): 4.26 % ID/g; Drug uptake (Mus musculus [14]): 1.58 % ID/g; Ratio (Nucleic Acid [15]): 13.84; Drug uptake (Stomach [16]): 1.47 % ID/g; Drug uptake (Mus musculus [17]): 37.47 % ID/g; Drug uptake [18]: 16.87 % ID/g; Drug uptake (Intestine): 2.01 % ID/g; Drug uptake (Pancreas [19]): 0.61 % ID/g; Ratio (Nucleic Acid [20]): 5.14; Drug uptake (Mus musculus [21]): 15.2 % ID/g; Drug uptake (Bone [22]): 2.4 % ID/g; Drug uptake (Kidney [23]): 3.32 % ID/g; Drug uptake (Kidney [24]): 24.91 % ID/g; Drug uptake (Mus musculus [25]): 32.83 % ID/g; Drug uptake (Liver): 3.32 % ID/g
